Experimental findings from ChEMBL document CHEMBL1121366, “Synthesis and immunological activity of 5,6,6a,8,9,11a-hexahydronaphth[1',2':4,5]imidazo[2,1-b]thiazoles and 5,6,6a,9,10,11a-hexahydroanaphth[2',1':4,5]imidazo[2,1-b]thiazoles” (J Med Chem, 1980) are described below.

Data set [1] relates to Mus musculus. Kind of data set: Effect on humoral immune response in mice against sheep red blood cells by the plaque-forming cell (PFC/10e6 spleen cells) method in experiment 6 at dose 12 mg/kg. The data set is classed as functional. In a few lines:
(§1)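 Male CDF1 (Balb/c × DBA/2Cr) mice, 8-10 weeks old, groups of four, were immunized iv with 1 × 10^8 SRBC in PBS. After 24 h they received a single sc inguinal dose in saline, or as a suspension in saline with 1% Me2SO. Spleens were taken 4 days later and hemolytic plaque-forming cells counted by Cunningham's method. Values are the mean of four mice ± SE, with a paired Student's t test against the control.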

For data set [2], the system named is Mus musculus. Kind of data set: Tested for increase in foot-pad thickness (mm) by its effect on cellular immune response in mice against sheep red blood cells by DHR method in experiment 15 at dose 12 mg/kg. The data set is classed as functional. In a few lines: (§2)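 Male mice, 8–10 weeks old, ICR strain. Groups of four were sensitized with 1 × 10^8 SRBC in PBS into one hind footpad, with compound given sc in the inguinal region in saline or saline/1% Me2SO. Four days later, 1 × 10^8 SRBC were injected into the other hind footpad. Foot thickness was measured with a dial gauge just before and 24 h after this challenge, and the increase was taken as the difference. Values are the mean of four mice ± SE.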

Data set [3] has as its system Mus musculus. Kind of data set: Tested for increase in foot-pad thickness (mm) by its effect on cellular immune response in mice against sheep red blood cells by the DHR method in experiment 15 at dose 3 mg/kg. The data set is classed as functional. In a few lines:
as §2

In data set [4] the test system is Mus musculus. Kind of data set: Effect on humoral immune response in mice against sheep red blood cells by the plaque-forming cell (PFC/10e6 spleen cells) method in experiment 6 at dose 3 mg/kg. The data set is classed as functional. In a few lines: as §1
Data set [5] can be described thus: Acute lethal dose was determined in mice upon intravenous administration. It counts as ADME, organism-based. The following applies: mouse, in vivo. In a few lines:
(§3)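 Male mice, 8–10 weeks old, CDF1 (Balb/c × DBA/2Cr). Groups of six dosed once, either iv or sc. Three to five dose levels were chosen from 400, 300, 150, 80, 40, 20 and 10 mg/kg. LD50 was calculated by the Litchfield–Wilcoxon method. Vehicle was saline or saline with 1% Me2SO, depending on compound.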

In data set [6] the test system is Mus musculus. Kind of data set: Tested for increase in foot-pad thickness (mm) by its effect on cellular immune response in mice against sheep red blood cells by DHR method in experiment 17 at dose 12 mg/kg. It counts as functional. In a few lines: (§4)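 Male ICR mice, 8-10 weeks old, groups of four, were sensitized with 1 × 10^8 SRBC in PBS into one hind footpad and dosed sc in the inguinal region, in saline or in saline with 1% Me2SO. Four days later the other footpad was challenged with 1 × 10^8 SRBC. Foot thickness was gauged just before and 24 h after challenge, and the increase was reported as mean of four ± SE.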

Data set [7] deals with Mus musculus. Kind of data set: Effect on humoral immune response in mice against sheep red blood cells by the plaque-forming cell (PFC/10e6 spleen cells) method in experiment 8 at dose 12 mg/kg. It counts as functional. In a few lines:
as §1

The test system of data set [8] is Mus musculus. Kind of data set: Effect on humoral immune response in mice against sheep red blood cells by the plaque-forming cell (PFC/10e6 spleen cells) method in experiment 8 at dose 3 mg/kg. It counts as functional. In a few lines:
as §1

Data set [9] concerns Mus musculus. Kind of data set: Tested for increase in foot-pad thickness (mm) by its effect on cellular immune response in mice against sheep red blood cells by the DHR method in experiment 17 at dose 3 mg/kg. It counts as functional. In a few lines:
as §4

Data set [10] has as its system Mus musculus. Kind of data set: Effect on humoral immune response in mice against sheep red blood cells by the plaque-forming cell (PFC/10e6 spleen cells) method in experiment 4 at dose 12 mg/kg. The data set is classed as functional. In a few lines: as §1
The subject of data set [11] is Mus musculus. Kind of data set: Effect on humoral immune response in mice against sheep red blood cells by the plaque-forming cell (PFC/10e6 spleen cells) method in experiment 4 at dose 3 mg/kg. The data set is classed as functional. In a few lines: as §1
The test system of data set [12] is Mus musculus. Kind of data set: Tested for increase in foot-pad thickness (mm) by its effect on cellular immune response in mice against sheep red blood cells by the DHR method in experiment 13 at dose 3 mg/kg. The data set is classed as functional. In a few lines:
as §4

In data set [13] the test system is Mus musculus. Kind of data set: Tested for increase in foot-pad thickness (mm) by its effect on cellular immune response in mice against sheep red blood cells by DHR method in experiment 13 at dose 12 mg/kg. It counts as functional. In a few lines:
as §4

The test system of data set [14] is Mus musculus. Kind of data set: Effect on humoral immune response in mice against sheep red blood cells by the plaque-forming cell (PFC/10e 6 spleen cells) method in experiment 9 at dose 12 mg/kg. It counts as functional. In a few lines: as §1
Data set [15] has as its system Mus musculus. Kind of data set: Effect on humoral immune response in mice against sheep red blood cells by the plaque-forming cell (PFC/10e 6 spleen cells) method in experiment 9 at dose 3 mg/kg. It counts as functional. In a few lines:
as §1

Data set [16] relates to Mus musculus. Kind of data set: Tested for increase in foot-pad thickness (mm) by its effect on cellular immune response in mice against sheep red blood cells by the DHR method in experiment 11 at dose 3 mg/kg. The data set is classed as functional. In a few lines: as §4
Data set [17] concerns Mus musculus. Kind of data set: Acute lethal dose was determined in mice upon subcutaneous administration. It counts as ADME, organism-based. To be noted: in vivo, sc. In a few lines: as §3
For data set [18], the system named is Mus musculus. Kind of data set: Effect on humoral immune response in mice against sheep red blood cells by the plaque-forming cell (PFC/10e 6 spleen cells) method in experiment 2 at dose 12 mg/kg. It counts as functional. In a few lines:
(§5)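 Male ICR mice, 8-10 weeks old, groups of four, were immunized iv with 1 × 10^8 SRBC in PBS. After 24 h they received a single sc inguinal dose in saline, or as a suspension in saline with 1% Me2SO. Splenic hemolytic plaque-forming cells were counted 4 days later by Cunningham's method. Values are the mean of four ± SE, with a paired t test against the control.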

Data set [19] deals with Mus musculus. Kind of data set: Effect on humoral immune response in mice against sheep red blood cells by the plaque-forming cell (PFC/10e 6 spleen cells) method in experiment 2 at dose 3 mg/kg. The data set is classed as functional. In a few lines:
as §5

In data set [20] the test system is Mus musculus. Kind of data set: Tested for increase in foot-pad thickness (mm) by its effect on cellular immune response in mice against sheep red blood cells by DHR method in experiment 11 at dose 12 mg/kg. The data set is classed as functional. In a few lines: as §4

Regarding `Brc1ccc2c(c1)C1C(CC2)N=C2SCCN21` (stereo unspecified), the PFC is 870 in the data set on Mus musculus [1] and 980 with Mus musculus [4]. Besides, the values for the Increase in footpad thickness in the data set with Mus musculus [2] and in the data set on Mus musculus [3] were 0.38 mm and 0.35 mm, respectively.
In general, LD50 refers to the dose expected to kill half of the subjects tested. A lower LD50 goes with greater toxicity. Consider `C[C@@H]1SC2=NC3c4ccccc4CCC3N2[C@@]1(O)c1ccccc1` (stereo partly specified), for which the LD50 in [5] is 170 mg/kg. Moreover, the Increase in footpad thickness in the data set on Mus musculus [6] worked out at 0.52 mm; in the data set with Mus musculus [9], 0.28 mm. The PFC came out at 1120 in the data set with Mus musculus [7] and 550 with Mus musculus [8].
In the case of `Clc1ccc2c(c1)CCC1N=C3SCCN3C21` (stereo unspecified), the PFC was found to be 1700 with Mus musculus [10] and 1880 with Mus musculus [11]. In addition, the Increase in footpad thickness in the data set with Mus musculus [12] was 0.27 mm; with Mus musculus [13], 0.28 mm.
Take `CC1=C(c2ccccc2)N2C(=NC3c4ccccc4CCC32)S1` (stereo unspecified): the PFC is 470 with Mus musculus [14] and 740 in the data set with Mus musculus [15]. The Increase in footpad thickness worked out at 0.32 mm in the data set with Mus musculus [6] and 0.2 mm in the data set on Mus musculus [9].
Take `Clc1ccc2c(c1)CCC1C2N=C2SCCN21` (cis isomer): the PFC is 970 with Mus musculus [10] and 1560 in the data set on Mus musculus [11]. Besides, the results for the Increase in footpad thickness with Mus musculus [12] and in the data set with Mus musculus [13] were 0.26 mm and 0.33 mm, respectively.
Consider `Brc1ccc2c(c1)C1N=C3SCCN3C1CC2` (cis isomer), for which the PFC in the data set with Mus musculus [1] is 1495; with Mus musculus [4], 960. Further, the Increase in footpad thickness with Mus musculus [2] was 0.45 mm; with Mus musculus [3], 0.36 mm.
For the compound `c1ccc2c(c1)CCC1N=C3SCCN3C21` (stereo in doubt), the Increase in footpad thickness in the data set with Mus musculus [16] was found to be 0.37 mm; with Mus musculus [20], 0.38 mm. Besides, the figures for the LD50 (with Mus musculus [17]; in data set [5]) were 68 mg/kg and 20 mg/kg, respectively. Also, the PFC in the data set with Mus musculus [18] is 1610; in the data set on Mus musculus [19], 1800.
